AHR act: activates the human aryl hydrocarbon receptor; P35869; AHR-responsive luciferase reporter cells, luminescence; activation, % at 5 µM; hit rate 2.5% among 320,000; AID 2796; in the data active = activation above about 47%;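 note: 0% = vehicle wells and 100% = reference agonist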
Target sequence (P35869 whole entry, looked up): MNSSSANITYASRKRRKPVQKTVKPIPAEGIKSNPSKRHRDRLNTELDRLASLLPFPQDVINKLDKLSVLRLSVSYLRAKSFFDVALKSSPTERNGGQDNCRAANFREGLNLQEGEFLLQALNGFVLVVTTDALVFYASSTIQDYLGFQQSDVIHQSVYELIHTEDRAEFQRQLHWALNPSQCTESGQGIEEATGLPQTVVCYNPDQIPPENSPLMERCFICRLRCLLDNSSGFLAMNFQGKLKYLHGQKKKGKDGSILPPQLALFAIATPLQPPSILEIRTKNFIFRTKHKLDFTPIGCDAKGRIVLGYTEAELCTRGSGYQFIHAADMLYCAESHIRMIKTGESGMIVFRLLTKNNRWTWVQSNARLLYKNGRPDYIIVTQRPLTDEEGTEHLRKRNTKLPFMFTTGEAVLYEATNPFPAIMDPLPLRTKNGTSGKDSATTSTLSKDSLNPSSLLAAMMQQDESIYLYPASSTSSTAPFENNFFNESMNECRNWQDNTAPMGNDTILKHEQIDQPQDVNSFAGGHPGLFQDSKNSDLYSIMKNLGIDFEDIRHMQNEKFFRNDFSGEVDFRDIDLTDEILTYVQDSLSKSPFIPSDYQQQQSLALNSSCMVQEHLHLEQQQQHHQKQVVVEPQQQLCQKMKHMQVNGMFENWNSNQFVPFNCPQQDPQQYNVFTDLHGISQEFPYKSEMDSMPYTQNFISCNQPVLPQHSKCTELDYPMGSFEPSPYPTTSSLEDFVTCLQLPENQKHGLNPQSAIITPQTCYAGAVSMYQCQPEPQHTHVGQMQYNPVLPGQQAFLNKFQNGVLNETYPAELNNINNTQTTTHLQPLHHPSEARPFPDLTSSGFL
MsrA act: activates bovine MsrA enzyme. purified bovine MsrA, absorbance read-out. activation, % at 10.6 µM. hit rate 0.3% among 360,000; in the data active = activation above about 7.5%;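 note: 0% = vehicle and 100% = reference activator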
HTR2A ag: mouse HTR2A agonism via beta-arrestin recruitment | activation, % at 7.6 µM | hit rate 0.66% among 360,000 | CHO-K1 mHTR2A beta-arrestin complementation, luminescence; percent of 30 µM serotonin response | P35363;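 active = activation above a run cutoff, the mean activation of all tested compounds plus 3 SD, cut at about 14% in these data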;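 note: 0% = plate median of compound wells and 100% = 30 µM serotonin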
Tb MetRS inh: Trypanosoma brucei MetRS inhibition; AID 624268; purified T. brucei MetRS, ATP depletion, Kinase-Glo luminescence; inhibition, % at 11.9 µM; hit rate 0.4% among 360,000;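 active = inhibition above a per-plate cutoff of the control wells' mean inhibition plus 3 SD, cut at about 5.5% in these data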;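 note: 0% = DMSO wells median and 100% = median of wells with control inhibitor compound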
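Assay system: T. brucei methionyl-tRNA synthetase, purified | Medium: HEPES buffer with MgCl2, KCl, DTT, spermine, BSA, pyrophosphatase | Compound: 11.9 µM single point | Incubation: 15 min enzyme-compound preincubation, 2 h reaction, 10 min detection, 25 °C | Measured by: Kinase-Glo luciferase luminescence reporting remaining unconsumed ATP | Measure: % inhibition normalized to control-well medians | Replication: Singlicate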
MsrA inhibitor: inhibitors of bovine MsrA; hit rate 0.75% among 360,000; inhibition, % at 15.5 µM; AID 651718; purified bovine MsrA, absorbance read-out; in the data active = inhibition above about 4.5%;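 note: 0% = vehicle wells with enzyme and 100% = reference inhibitor wells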
AI-2 QS mod: modulates the Vibrio harveyi AI-2 quorum sensing system; Vibrio harveyi JMH597 AI-2 luminescence/OD600 ratio, 9 h; active compounds read low; strain lacks LuxN and CqsS sensors; 0 = neutral-control median; activity change, % at 7.5 µM; hit rate 0.4% among 300,000; AID 2094; in the data active = activity change below about -75%, passing the limit was not always enough;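 note: luminescence divided by OD600 gain over 9 h not by final OD600 alone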
Active calls of the source: *; x = no result given. A selection: hits, their analogues and other compounds. The true share with any hit is near 4.4%.

SMILES | AHR act | MsrA act | HTR2A ag | Tb MetRS inh | MsrA inhibitor | AI-2 QS mod
O=C(NCCCn1ccnc1)c1sc2cccc(F)c2c1Cl | 78.2* | -2.3 | -3.5 | -1.1 | 0.3 | -16.4
Cc1sc(NC(=O)C2=COCCO2)nc1-c1ccc(Cl)cc1 | 65.2* | -3.8 | -3.6 | -0.2 | 1.0 | 4.2
Cc1c(C(=O)O)cccc1-n1c(C)cc(/C=N/NC(=O)c2cc3ccccc3o2)c1C | 18.4 | -6.4 | 0.4 | -0.3 | 4.6* | 27.2
O=C(NCCc1nccs1)C1CCC(=O)N(CCc2ccc(Cl)cc2)C1 (centres undefined) | -3.5 | -3.0 | -3.4 | -0.1 | -0.5 | 18.9
CC1CCCCN1CCNC(=O)c1ccc2c(=O)n(Cc3ccc(Cl)cc3)c(=S)[nH]c2c1 (centres undefined) | 1.1 | 0.1 | -13.9 | -0.2 | -0.4 | 15.4
CCO[C@@H]1OC(C(=O)NCc2nc3ccccc3[nH]2)=C[C@H](C)[C@H]1CCCO | 4.1 | -1.3 | 3.3 | 0.1 | 0.1 | 24.8
O=S(=O)(Nc1cc(S(=O)(=O)N2CCOCC2)ccc1NCC1CCCO1)c1ccccc1F (centres undefined) | -0.9 | -4.0 | 5.5 | -0.1 | -0.4 | x
Cc1ccc(S(=O)(=O)/N=C2/C=C(Sc3ncn[nH]3)C(=O)c3ccccc32)cc1 | 57.0* | 3.5 | 19.5* | 2.5 | x | x
CN1CCc2cc(Cl)c(O)cc2[C@@H](c2ccccc2)C1 | 2.5 | 2.5 | 7.5 | -0.3 | 0.7 | 24.7
CCCC(=O)Nc1nc(C)c(-c2csc(Nc3ccccc3C)n2)s1 | 15.1 | -3.8 | -3.3 | 0.0 | 0.9 | 29.2
Cc1ccc(NC2=C(NCCO)C(=O)c3ccccc3C2=O)cc1 | 65.4* | -12.2 | -1.3 | 0.3 | 0.1 | 56.0
CCCOc1c(Br)cc(C(=O)OCC(=O)NC(=O)c2cccn2C)cc1OC | 2.6 | 0.3 | -12.5 | 0.1 | -0.1 | x
C[C@]12Cc3ccccc3C1CC1=N[C@@H](C3CCCCC3)O[C@@]13C[C@@H]2C(=O)N3C1CCN(Cc2ccccc2)CC1 (some centres undefined) | x | x | x | x | -0.9 | x
Cc1cc(SCC(=O)c2ccc(O)c(O)c2)nc2ccccc12 | -2.6 | -4.0 | 2.9 | 0.1 | 2.3 | x
CN(C)S(=O)(=O)c1ccc(NC(=S)NC(=O)C2CCC2)cc1 | 2.1 | -8.2 | 2.0 | -0.4 | -0.1 | -76.2*
CCOc1cc(/C=N/O)ccc1OCc1ccc([N+](=O)[O-])cc1 | 78.1* | -6.5 | -1.3 | -1.0 | -0.5 | 25.5
Oc1ccc(Br)cc1-c1cc(-c2ccccc2F)[nH]n1 | 55.8* | -11.5 | 0.2 | -0.6 | 0.2 | 20.8
Cc1noc(C)c1CSCC(=O)N(C)CC(=O)Nc1ccc(Cl)cc1 | 0.2 | -4.8 | 0.2 | 1.8 | 0.8 | 21.8
C=CCN1C(=O)c2n[nH]c(C(C)C)c2C1c1ccccc1 (centres undefined) | x | x | x | x | -0.4 | x
C/C(=N\Nc1nc2ccccc2s1)c1ccc(Br)s1 | 53.5* | -3.4 | -8.1 | -0.1 | 0.4 | 24.9
Cc1ccc[n+](-c2[nH]c(=O)sc2/C=N/N=C(\[O-])c2cccnc2)c1 | 8.6 | 3.3 | -7.0 | 0.1 | 3.7 | 41.1
CSCCC(NC(=O)c1ccccc1Cl)C(=O)NNC(=O)c1ccccc1O (centres undefined) | 57.6* | -5.6 | 0.9 | 0.0 | 1.2 | 9.5
CSc1nc(=S)n(-c2ccc([N+](=O)[O-])cc2)c(C)c1C(C)=O | 0.3 | -5.1 | 1.2 | -1.6 | 0.7 | 7.6
COc1ccc(-c2nc(-c3ccc(Br)cc3)no2)c(OC)c1 | 95.2* | -0.5 | -1.7 | -0.4 | 0.2 | 11.0
CCOCCc1nnc(NC(=O)Cc2ccccc2)s1 | 13.1 | -9.5 | 0.0 | -3.0 | -0.9 | 15.6
SMILES | AHR act | MsrA act | HTR2A ag | Tb MetRS inh | MsrA inhibitor | AI-2 QS mod
COc1ccc(C#Cc2c(C=O)n(C)c3ccccc23)cc1 | 73.4* | -7.4 | 2.2 | -0.4 | 0.3 | x
Cc1ccc(C(=O)Cn2nnc(-c3ccccc3)n2)cc1 | 0.2 | -2.5 | -5.5 | 0.6 | 0.3 | -92.3*
COc1cc(OC)cc(-c2cc3ncccc3cn2)c1 | 22.3 | -4.3 | -1.5 | 0.3 | -0.4 | x
CN(C)CCNC(=O)c1cccc2nc3cccc(F)c3nc12 | x | 1.0 | -2.9 | -0.5 | 1.6 | x
COc1ccc(-c2cc3cc(OC)c(OC)cc3cn2)cc1 | 64.5* | -3.0 | 3.4 | -0.3 | 0.8 | x
Nc1ccccc1N1C(=O)c2cccc3cccc(c23)C1=O | 66.9* | -2.8 | -1.3 | 0.3 | 2.1 | 23.3
COc1ccc(C2CC(=O)C(c3ccc4ccccc4c3)=CN2Cc2ccccc2)cc1 (centres undefined) | x | x | x | x | 1.1 | x
Cc1cc(C)c(C)c(S(=O)(=O)N2CCC(C(=O)N3CCCCCCC3)CC2)c1C | 0.7 | -2.6 | 8.2 | 0.1 | 0.1 | 1.0
